According to article PMC7723353 (Revista do Instituto de Medicina Tropical de São Paulo, 2020):

Columns and labels:
[1] = system: Zika virus (clinical isolate, IMT17); assay: Anti-ZIKV viral plaque reduction assay in Vero cells; assay type: cell-based; details: for EC50: 96 h, read-out: Anti-ZIKV activity EC50; for Selectivity index (SI): ratio between cytotoxicity and antiviral activity (CC50/EC50), Vero cells
In short: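 ZIKV clinical isolate IMT17 on Vero cells (1.5 × 10^5 cells/well, grown 24 h). Infection at 100 PFU/well for 1 h at 37 °C, 5% CO2, then PBS (pH 7.0) wash. Test compound at several concentrations in 2X MEM, 2% FBS, 50% high-viscosity CMC overlay. Ribavirin positive control; medium and DMSO controls. After 4 days, crystal violet stain; plaque counts give % inhibition, EC50 by non-linear regression; SI = CC50/EC50.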

[2] = Cytotoxicity by MTT assay in Vero cells; assay type: cell-based; details: African green monkey, Vero cells (African green monkey kidney)
In short: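 Vero cells at 2.7 × 10^5 cells/mL in MEM with 5% FBS, held 24 h at 37 °C, 5% CO2. Medium replaced by two-fold serial dilutions of test compound from DMSO stocks, or DMSO; medium-only cell controls. Incubation 4 days at 37 °C, then MTT (5 mg/mL solution) for 4 h. Formazan dissolved in DMSO, absorbance read at 540 nm. CC50 from % viability by regression.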

| Compound | EC90 ([1]; Zika virus, Vero) [µM] | EC50 ([1]; Zika virus, Vero) [µM] | Selectivity index (SI) [1] | CC50 at 4 days [2] [µM] |
| --- | --- | --- | --- | --- |
| CC(C)c1cc2c(cc1O)[C@@]1(C)CCC[C@@](C)(C=O)[C@@H]1CC2 [Compound 8, 18-oxoferruginol] | 20.8 ± 3.75 | 2.6 ± 0.07 | 13.51 | 35.1 ± 5.2 |
| NC(=O)c1ncn([C@@H]2O[C@H](CO)[C@@H](O)[C@H]2O)n1 [Ribavirin, reference compound] | – | 98.5 ± 6.46 | 26.25 | 2590 |
